Results of several laboratories.
Compare with care: the assays were run in different laboratories.
Target: Phosphatidylinositol 4-phosphate 5-kinase type-1 alpha (PIP5K1A, Homo sapiens, UniProt Q99755)

| Compound | test | setting | remaining binding |
| --- | --- | --- | --- |
| O=C(NCC1CCOCC1)c1n[nH]cc1NC(=O)c1c(F)cccc1F | binding, competition with immobilised ligand | 1 µM | 100% |
| COc1cnc(Nc2cccc(S(N)(=O)=O)c2)nc1N1CCN(c2ccccc2)C(=O)C1 | binding, competition with immobilised ligand | 1 µM | 89% |
| Cc1cc(C)c(-n2ccn3nc(-c4cccnc4)cc23)cc1NC(=O)c1cc(C#N)cc(S(F)(F)(F)(F)F)c1 | cell-free assay, competition with immobilised ligand | 0.1 µM | 95% |
| Nc1ncc2c(n1)-c1c([nH]c3ccc(C#CC4CC4)cc13)CCCC2 | binding, competition with immobilised ligand | 1 µM | 99% |
| Cc1cnc(Nc2ccc(C(=O)N3CCC(N4CCCC4)CC3)cc2)nc1-c1cc2ccccc2s1 | binding, competition with immobilised ligand | 1 µM | 1.5% |
| CN(C)c1nccc(-c2cnc3ncccn23)n1 | binding | 1 µM | 72% |
| O=C(O)c1cc(-c2ccc(C3CCNCC3)cc2)c2ccc(-c3ccc(C(F)(F)F)cc3)cc2c1 | cell-free assay, competition with immobilised ligand | 1 µM | 78% |
| C[C@H]1CCN(c2nccc(-c3cnn4ncccc34)n2)C1 | binding | 1 µM | 47% |
| CC(=O)c1c(NS(C)(=O)=O)c2cc(-c3ccc(Cl)cc3)c(-c3ccc(Cl)cc3Cl)nc2n(C)c1=O | cell-free assay, competition with immobilised ligand | 1 µM | 97% |
| O=C(NCCCN1CCOCC1)c1ccc(Nc2ncc(Cl)c(-c3ccc(Cl)s3)n2)cc1 | binding, competition with immobilised ligand | 1 µM | 8.3% |
| F[C@@H]1CCN(c2nccc(-c3cnn4ncccc34)n2)C1 | binding | 1 µM | 100% |
| O=C(NCCCN1CCOCC1)c1ccc(Nc2nccc(-c3cc4ccccc4s3)n2)cc1 | binding, competition with immobilised ligand | 1 µM | 4.2% |
| CN(CCCC(F)(F)F)c1nccc(-c2cnn3ncccc23)n1 | binding | 1 µM | 100% |
| CCN1CCN(Cc2ccc(C(=O)Nc3ccc(C)c(Oc4ccc5c(c4)CC(=O)N5)c3)cc2C(F)(F)F)CC1 | binding, competition with immobilised ligand | 1 µM | 100% |
| Cc1c[nH]c2nccc(Oc3c(F)cc(Nc4cc(Cl)nc(N)n4)cc3F)c12 | cell-free assay, competition with immobilised ligand | 0.1 µM | 68% |
| C=CC(=O)N1CCC(C(=O)NCC(=O)N2CCN(c3nc(-c4cnc(N)nc4C(F)F)nc(N4CCOCC4)n3)CC2)CC1 | binding, competition with immobilised ligand | 1 µM | 100% |
| COc1ccnn2ncc(-c3ccnc(N(C)C)n3)c12 | binding | 1 µM | 72% |
| CN(C)CC#Cc1ccc(OCCCc2sc(N3CCc4cccc(C(=O)Nc5nc6ccccc6s5)c4C3)nc2C(=O)O)c(F)c1 | cell-free assay, competition with immobilised ligand | 1 µM | 100% |
| CC1CCCN1c1nccc(-c2cnn3ncccc23)n1 (centres unmarked) | binding | 1 µM | 100% |
| CNC(=O)[C@@H]1CC[C@@H](n2c(-c3ccc4cnccc4c3)nc3ccc(C(=O)NCc4cccc(C(N)=O)c4)cc32)C1 | binding, competition with immobilised ligand | 1 µM | 92% |
| COc1ncc2cc3ccccc3nc2c1C#N | cell-free assay, competition with immobilised ligand | 5 µM | 100% |
| CN(C)c1ncc(F)c(-c2cnn3ncccc23)n1 | binding | 1 µM | 100% |
| CN(c1ccnc(CNc2nc(Nc3ccc4c(c3)CC(=O)N4)ncc2C(F)(F)F)n1)S(C)(=O)=O | cell-free assay, competition with immobilised ligand | 1 µM | 12% |
